Source: ChEMBL document CHEMBL3272290, “Contragestational agents. 1. Steroidal O-aryloximes” (J Med Chem, 1977)

Tested on: Rattus norvegicus
Test: Antifertility activity in Wistar rat assessed as inhibition of preimplantive gestation by measuring resorptions at 2.5 mg/kg, po administered in days 9 to 12 of pregnancy measured on day 21
Assay type: functional
Design: scale not given: the % may be the effect or the level left
Summary of the method: (§1)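 Groups of five pregnant female Wistar-derived rats dosed orally on days 9–12 of pregnancy, in sesame oil at 0.5 mL per 200 g body weight. Read-out was the percentage of resorptions.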

SMILES | Activity
CC(=O)O[C@H]1CC[C@H]2[C@@H]3CC[C@H]4C/C(=N/Oc5ccc([N+](=O)[O-])cc5)[C@H](Br)C[C@]4(C)[C@H]3CC[C@]12C | 100%
C[C@]12C[C@@H](Br)/C(=N\Oc3ccc([N+](=O)[O-])cc3)C[C@@H]1CC[C@@H]1[C@@H]2CC[C@]2(C)[C@@H](O)CC[C@@H]12 | 100%
C[C@]12CC/C(=N\Oc3ccc([N+](=O)[O-])cc3)C[C@@H]1CC[C@@H]1[C@@H]2CC[C@]2(C)[C@@H](O)CC[C@@H]12 | 100%
CC12CC[C@H]3[C@@H](CC[C@H]4C/C(=N/Oc5ccc([N+](=O)[O-])cc5)[C@H](Cl)C[C@@]43C)[C@@H]1CCC2=O (single isomer, unassigned) | 100%
C[C@]12C[C@@H](Br)/C(=N\Oc3ccc([N+](=O)[O-])cc3)C[C@@H]1CC[C@@H]1[C@@H]2CC[C@]2(C)C(=O)CC[C@@H]12 | 100%

Tested on: Rattus norvegicus
Test: Antifertility activity in Wistar rat assessed as inhibition of preimplantive gestation by measuring resorptions at 40 mg/kg, po administered in days 9 to 12 of pregnancy measured on day 21
Assay type: functional
Design: scale not given: the % may be the effect or the level left
Summary of the method: as §1

SMILES | Activity
C[C@]12CC/C(=N\Oc3ccc([N+](=O)[O-])cc3[N+](=O)[O-])C[C@@H]1CC[C@@H]1[C@@H]2CC[C@]2(C)[C@@H](O)CC[C@@H]12 | 8.2%
CC(=O)O[C@H]1CC[C@H]2[C@@H]3CC[C@H]4C/C(=N/Oc5ccc([N+](=O)[O-])cc5)C[C@H](C)[C@]4(C)[C@H]3CC[C@]12C | 5.8%
CC(=O)O[C@H]1CC[C@H]2[C@@H]3CC[C@H]4C/C(=N/Oc5ccccc5[N+](=O)[O-])CC[C@]4(C)[C@H]3CC[C@]12C | 4%
C[C@]12CC/C(=N\Oc3ccc([N+](=O)[O-])cc3Cl)C[C@@H]1CC[C@@H]1[C@@H]2CC[C@]2(C)[C@@H](O)CC[C@@H]12 | 5.8%
C[C@@]12CCC[C@H]1[C@@H]1CC[C@H]3C/C(=N/Oc4ccc([N+](=O)[O-])cc4)CC[C@]3(C)[C@H]1CC2 | 0%
C[C@]12CC[C@H]3[C@@H](CCC4=C/C(=N/Oc5ccccc5)CC[C@@H]43)[C@@H]1CC[C@@H]2O | 100%
C#C[C@]1(O)CC[C@H]2[C@@H]3CCC4=C/C(=N/Oc5ccc([N+](=O)[O-])cc5)CC[C@@H]4[C@H]3CC[C@@]21C | 25%
C[C@]12CC[C@H]3[C@@H](CCC4=C/C(=N/Oc5ccc(C(F)(F)F)cc5)CC[C@@]43C)[C@@H]1CC[C@@H]2O | 11.8%
C[C@]12CC/C(=N\Oc3ccccc3)C[C@@H]1CC[C@@H]1[C@@H]2CC[C@]2(C)[C@@H](O)CC[C@@H]12 | 1.9%
C[C@]12CC/C(=N\Oc3ccc([N+](=O)[O-])cc3)C[C@@H]1CC[C@@H]1[C@@H]2CC[C@@]2(C)[C@H]1CC[C@]2(C)O | 14.7%
CC(=O)O[C@H]1CC[C@H]2[C@@H]3CC[C@H]4C/C(=N/Nc5ccc([N+](=O)[O-])cc5)CC[C@]4(C)[C@H]3CC[C@]12C | 7.7%
C[C@]1(O)CC[C@H]2[C@@H]3CC[C@H]4C/C(=N/Oc5ccc([N+](=O)[O-])cc5[N+](=O)[O-])CC[C@@H]4[C@H]3CC[C@@]21C | 9.5%
C[C@]12CC[C@H]3[C@@H](CC[C@H]4C/C(=N/Oc5ccc([N+](=O)[O-])cc5)CC[C@@H]43)[C@@H]1CC[C@@H]2O | 9.8%
CC(=O)O[C@H]1CC[C@H]2[C@@H]3CCC4C/C(=N/Oc5ccc([N+](=O)[O-])cc5)C=C[C@]4(C)[C@H]3CC[C@]12C (stereo partly specified) | 2%

Tested on: Rattus norvegicus
Test: Antifertility activity in Wistar rat assessed as inhibition of preimplantive gestation by measuring resorptions at 20 mg/kg, po administered in days 9 to 12 of pregnancy measured on day 21
Assay type: functional
Design: scale not given: the % may be the effect or the level left
Summary of the method: as §1

SMILES | Activity
C[C@]12CC[C@H]3[C@@H](CCC4=C/C(=N/Oc5ccc([N+](=O)[O-])cc5)CC[C@@H]43)[C@@H]1CC[C@@H]2O | 63.9%
C[C@]12CC[C@H]3[C@@H](CCC4=C/C(=N/Oc5ccc([N+](=O)[O-])cc5)C=C[C@@]43C)[C@@H]1CC[C@@H]2O | 6%
